# From ChEMBL document CHEMBL1154682, “Discovery of novel benzoxazinones as potent and orally active long chain fatty acid elongase 6 inhibitors” (J Med Chem, 2009)
# Activity calls are given as the source filed them. The rule behind the calls is not given here.
# Experiments:
# [1] = target: T1, Very long chain fatty acid elongase 6 (Homo sapiens, UniProt Q9H5J4); assay: Inhibition of human ELOVL6 expressed in Pichia pastoris using palmitoyl-CoA by long chain fatty acyl-CoA elongation assay
# T1 sequence (Q9H5J4 whole entry): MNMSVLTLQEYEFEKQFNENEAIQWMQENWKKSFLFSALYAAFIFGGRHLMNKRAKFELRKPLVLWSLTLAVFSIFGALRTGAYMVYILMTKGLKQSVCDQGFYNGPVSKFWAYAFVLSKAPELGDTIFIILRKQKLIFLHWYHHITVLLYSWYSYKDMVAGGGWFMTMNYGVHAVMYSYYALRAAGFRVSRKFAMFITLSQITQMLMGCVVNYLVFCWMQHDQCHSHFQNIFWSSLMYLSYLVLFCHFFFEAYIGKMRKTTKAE
# Summary of the method: (§1)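 Microsomes (3 μg) from Pichia pastoris SMD1168 expressing FLAG-tagged human or mouse ELOVL6 were incubated 1 h at 37 °C in 100 mM potassium phosphate pH 6.5 with 40 μM palmitoyl-CoA, 20 μM malonyl-CoA plus [14C]-malonyl-CoA, 500 μM NADPH, 200 μM BSA and 1 μM rotenone. DMSO was 1.0% final. After HCl hydrolysis, filter-retained 14C was counted. IC50 came from nonlinear regression on % of control.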
# [2] = target: T2, Very long chain fatty acid elongase 6 (Mus musculus, UniProt Q920L5); assay: Inhibition of mouse ELOVL6 expressed in Pichia pastoris using palmitoyl-CoA by long chain fatty acyl-CoA elongation assay; summary of the method: as §1
# T2 sequence (Q920L5 whole entry): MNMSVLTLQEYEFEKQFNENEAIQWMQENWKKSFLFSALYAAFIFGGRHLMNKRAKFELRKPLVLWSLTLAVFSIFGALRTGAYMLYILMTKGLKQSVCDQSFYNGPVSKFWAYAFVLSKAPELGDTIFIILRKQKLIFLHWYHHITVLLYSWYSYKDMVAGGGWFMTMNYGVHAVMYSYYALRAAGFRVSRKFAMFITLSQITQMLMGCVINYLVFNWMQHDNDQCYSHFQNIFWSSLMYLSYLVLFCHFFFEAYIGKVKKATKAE
# [3] = target: T2, Very long chain fatty acid elongase 6; assay: Inhibition of ELOVL6 in mouse H2.35 cells assessed as elongation index; type: cell-based
# Summary of the method: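 Subconfluent mouse hepatoma H2.35 cells were kept at 33 °C in DMEM with 200 nM dexamethasone and 4% FBS. Lipids were hydrolysed in NaOH at 70 °C, and fatty acids extracted and quantified by radio-HPLC. Elongation index = (C18:0 + C18:1) / (C16:0 + C16:1).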
# [4] = Unbound fraction in C57BL/6N mouse plasma; type: ADME, cell-free
# Summary of the method: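 Equilibrium dialysis was run with C57BL/6N mouse plasma adjusted to pH 7.4 and spiked with 1 μM compound, dialysed against PBS for 6 h at 37 °C. Both sides were analysed by LC-MS/MS. Unbound fraction = Cf/Cp × 100. Mean of n = 3.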
# [5] = target: T3, Very long chain fatty acid elongase 2 (Homo sapiens, UniProt Q9NXB9); assay: Inhibition of human ELOVL2
# T3 sequence (Q9NXB9 whole entry): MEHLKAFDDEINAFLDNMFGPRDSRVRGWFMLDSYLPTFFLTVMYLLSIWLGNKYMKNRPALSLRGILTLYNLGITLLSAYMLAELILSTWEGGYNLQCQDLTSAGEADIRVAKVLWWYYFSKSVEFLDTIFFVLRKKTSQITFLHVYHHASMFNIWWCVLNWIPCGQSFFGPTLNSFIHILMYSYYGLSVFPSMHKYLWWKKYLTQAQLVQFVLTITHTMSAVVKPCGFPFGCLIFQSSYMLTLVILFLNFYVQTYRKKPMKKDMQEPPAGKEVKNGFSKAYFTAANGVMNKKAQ
# Summary of the method: (§2)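 Microsomes were prepared from Pichia pastoris SMD1168 expressing FLAG-tagged human or mouse ELOVL. Incubation ran 1 h at 37 °C in 100 mM potassium phosphate pH 6.5 with 200 μM BSA, 500 μM NADPH, 1 μM rotenone, 20 μM malonyl-CoA plus [14C]-malonyl-CoA, and acyl-CoA: ELOVL1 and ELOVL3, 10 μM stearoyl-CoA; ELOVL2, 10 μM arachidonoyl-CoA; ELOVL5, 40 μM arachidonoyl-CoA. DMSO was 1.0% final. Products were acid-hydrolysed and filter-bound radioactivity counted.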
# [6] = AUC (0 to infinity) in Sprague-Dawley rat at 1 mg/kg, iv and 3 mg/kg, po; type: ADME, organism-based; details: plasma
# Summary of the method: (§3)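 Male SD rats, single dose: iv 1 mg/kg in PEG400/EtOH/H2O 50/10/40 or oral gavage 3 mg/kg in 0.5% methylcellulose suspension. Plasma was sampled at multiple time points up to 24 h, deproteinized with ethanol containing internal standard, and assayed. Values are means of n = 3 animals. Bioavailability was taken from AUC0-∞ after iv versus po.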
# [7] = Drug level in C57BL/6J mouse liver at 10 mg/kg, po after 2 hrs; type: ADME, organism-based; design: dose 10 mg/kg, route oral; details: read-out: Drug uptake
# Summary of the method: (§4)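 Male C57BL/6J mice were given a single oral gavage of 10 mg/kg in 0.5% methylcellulose suspension. Abdominal-vein blood and liver were taken 2 h after dosing. Liver was homogenized in PBS pH 7.4. Plasma and homogenate were deproteinized with ethanol containing internal standard before analysis.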
# [8] = Plasma concentration in C57BL/6J mouse at 30 mg/kg, po twice daily after 3 days; type: ADME, organism-based; design: dose 30 mg/kg, route oral
# [9] = Volume of distribution at steady state in Sprague-Dawley rat at 1 mg/kg, iv; type: ADME, organism-based; design: dose 1 mg/kg, route intravenous; details: in vivo, read-out: Vdss; summary of the method: as §3
# [10] = Plasma concentration in C57BL/6J mouse at 1 mg/kg, po after 2 hrs; type: ADME, organism-based; design: dose 1 mg/kg, route oral
# [11] = system: Mus musculus; assay: Reduction of elongation index of total fatty acids in C57BL/6J mouse liver at 30 mg/kg, po twice daily for 3 days; type: functional, organism-based; design: dose 30 mg/kg
# Summary of the method: (§5)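 Male C57BL/6J mice received 30 mg/kg orally twice daily for 3 days. Liver and plasma were hydrolysed in NaOH/ethanol with C17:0 internal standard. Fatty acids were derivatized with 2-nitrophenylhydrazine and measured by HPLC-UV at 400 nm. Elongation index (C18/C16) was expressed as % of vehicle control. Six mice per group.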
# [12] = target: T4, Very long chain fatty acid elongase 3 (Mus musculus, UniProt O35949); assay: Inhibition of mouse ELOVL3; summary of the method: as §2
# T4 sequence (O35949 whole entry): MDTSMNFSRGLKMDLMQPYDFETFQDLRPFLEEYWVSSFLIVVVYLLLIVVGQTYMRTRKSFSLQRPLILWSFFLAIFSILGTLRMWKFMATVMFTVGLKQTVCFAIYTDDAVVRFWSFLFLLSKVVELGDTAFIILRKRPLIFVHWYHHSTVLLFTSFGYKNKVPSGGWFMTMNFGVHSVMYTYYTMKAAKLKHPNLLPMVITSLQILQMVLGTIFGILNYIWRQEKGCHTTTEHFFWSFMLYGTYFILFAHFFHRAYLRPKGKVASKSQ
# [13] = Plasma concentration in C57BL/6J mouse at 30 mg/kg, po after 2 hrs; type: ADME, organism-based; design: dose 30 mg/kg, route oral; details: read-out: Concentration_plasma
# Summary of the method: (§6)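 Male C57BL/6J mice were given a single oral gavage of 30 mg/kg in 0.5% methylcellulose suspension. Plasma was sampled at 2, 4, 8 and 24 h, deproteinized with ethanol containing internal standard, and assayed. Values are means of n = 3 animals.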
# [14] = system: Mus musculus; assay: Reduction of elongation index of total fatty acids in C57BL/6J mouse plasma at 30 mg/kg, po twice daily for 3 days; type: functional, organism-based; design: dose 30 mg/kg; summary of the method: as §5
# [15] = target: T5, Very long chain fatty acid elongase 5 (Homo sapiens, UniProt Q9NYP7); assay: Inhibition of human ELOVL5; summary of the method: as §2
# T5 sequence (Q9NYP7 whole entry): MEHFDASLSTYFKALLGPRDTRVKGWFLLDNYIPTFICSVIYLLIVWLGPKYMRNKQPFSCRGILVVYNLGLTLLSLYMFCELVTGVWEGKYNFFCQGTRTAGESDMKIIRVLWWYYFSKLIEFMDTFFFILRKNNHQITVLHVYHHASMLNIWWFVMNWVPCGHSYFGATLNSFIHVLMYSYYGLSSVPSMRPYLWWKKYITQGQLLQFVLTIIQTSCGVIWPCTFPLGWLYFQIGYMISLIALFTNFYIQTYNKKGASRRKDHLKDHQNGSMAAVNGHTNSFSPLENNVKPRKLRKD
# [16] = Plasma concentration in C57BL/6J mouse at 30 mg/kg, po after 8 hrs; type: ADME, organism-based; design: dose 30 mg/kg, route oral; details: read-out: Concentration_plasma; summary of the method: as §6
# [17] = system: Mus musculus; assay: Reduction of elongation index of liver lipids in C57BL/6J mouse at 1 mg/kg, po; type: functional, organism-based; design: dose 1 mg/kg
# Summary of the method: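 Male C57BL/6J mice were dosed orally in 0.5% methylcellulose. [1-14C]palmitic acid, 10 μCi/body, was given intraperitoneally 1 h later. Liver was taken 2 h after dosing and saponified in KOH/ethanol at 70 °C. Labelled fatty acids were quantified by radio-HPLC, with elongation index C18/C16 expressed as % of control. Four mice per treatment.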
# [18] = target: T6, Very long chain fatty acid elongase 3 (Homo sapiens, UniProt Q9HB03); assay: Inhibition of human ELOVL3; summary of the method: as §2
# T6 sequence (Q9HB03 whole entry): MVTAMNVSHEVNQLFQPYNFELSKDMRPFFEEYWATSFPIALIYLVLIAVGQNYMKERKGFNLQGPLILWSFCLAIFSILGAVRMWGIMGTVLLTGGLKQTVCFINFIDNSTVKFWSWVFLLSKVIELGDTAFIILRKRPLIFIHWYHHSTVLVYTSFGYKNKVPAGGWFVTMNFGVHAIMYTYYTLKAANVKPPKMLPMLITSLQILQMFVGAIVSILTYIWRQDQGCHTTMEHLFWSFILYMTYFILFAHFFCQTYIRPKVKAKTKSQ
# [19] = Plasma concentration in C57BL/6J mouse at 10 mg/kg, po after 2 hrs; type: ADME, organism-based; design: dose 10 mg/kg, route oral; summary of the method: as §4
# [20] = Plasma clearance in Sprague-Dawley rat at 1 mg/kg, iv and 3 mg/kg, po; type: ADME, organism-based; summary of the method: as §3
# [21] = Oral bioavailability in Sprague-Dawley rat at 3 mg/kg; type: ADME, organism-based; details: in vivo; summary of the method: as §3
# [22] = Cmax in Sprague-Dawley rat at 1 mg/kg, iv and 3 mg/kg, po; type: ADME, organism-based; details: in vivo; summary of the method: as §3
# [23] = Half life in Sprague-Dawley rat at 1 mg/kg, iv; type: ADME, organism-based; design: dose 1 mg/kg, route intravenous; details: in vivo; summary of the method: as §3
# [24] = Plasma concentration in C57BL/6J mouse at 30 mg/kg, po after 4 hrs; type: ADME, organism-based; design: dose 30 mg/kg, route oral; details: read-out: Concentration_plasma; summary of the method: as §6
# [25] = target: T7, Very long chain fatty acid elongase 1 (Homo sapiens, UniProt Q9BW60); assay: Inhibition of human ELOVL1; summary of the method: as §2
# T7 sequence (Q9BW60 whole entry): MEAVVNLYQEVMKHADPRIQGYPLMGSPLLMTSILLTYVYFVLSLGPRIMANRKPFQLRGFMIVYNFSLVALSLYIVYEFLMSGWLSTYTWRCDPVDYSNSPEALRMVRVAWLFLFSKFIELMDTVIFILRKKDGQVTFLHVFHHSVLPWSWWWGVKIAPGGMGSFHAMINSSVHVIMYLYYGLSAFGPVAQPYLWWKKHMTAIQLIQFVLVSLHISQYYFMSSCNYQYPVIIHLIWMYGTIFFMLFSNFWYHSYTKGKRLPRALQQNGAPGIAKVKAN
smiles,measurement,setting,value
O=C(Nc1ccc(F)cc1)OCC1(C2CC2)OC(=O)Nc2ccc(Cl)cc21 (stereo not drawn),IC50,[1],1410 nM
"O=C(NCC1(C(F)(F)F)OC(=O)Nc2ccc(Cl)cc21)Nc1ccc(F)cc1 (single isomer, unassigned; (-))",IC50,[2],31 nM
same,IC50,[3],377 nM
same,fraction unbound,[4],0.005
"O=C1Nc2ccc(-n3cccn3)cc2C(CNC(=O)c2ccc(F)cc2)(C(F)(F)F)O1 (single isomer, unassigned; (+))",IC50,[2],29 nM
same,IC50,[3],58 nM
"O=C1Nc2ccc(-c3cn[nH]c3)cc2C(CNC(=O)c2ccc(F)cc2)(C(F)(F)F)O1 (single isomer, unassigned; (+))",IC50,[2],20 nM
same,IC50,[3],50 nM
O=C(Nc1ccc(F)cc1)OCC1(c2ccccc2)OC(=O)Nc2ccc(Cl)cc21 (stereo not drawn),IC50,[1],> 10000 nM
O=C1Nc2ccc(-c3ccn[nH]3)cc2[C@](CNC(=O)c2ccc(F)cc2)(C(F)(F)F)O1,IC50,[5],> 10000 nM
same,AUC(0-inf),[6],4.69 µM·h
same,concentration at 2 h,[7],12500 nM
same,concentration at 72 h,[8],> 540 nM
same,Vd,[9],0.7 L/kg
same,concentration at 2 h,[10],540 nM
same,IC50,[2],14 nM
same,Activity,[11],Active
same,IC50,[12],19 nM
same,concentration at 2 h,[13],11700 nM
same,Activity,[14],inactive
same,IC50,[15],> 10000 nM
same,concentration at 8 h,[16],700 nM
same,Activity,[17],Active
same,IC50,[18],130 nM
same,concentration at 2 h,[19],660 nM
same,clearance,[20],11 mL/min/kg
same,IC50,[3],3.6 nM
same,bioavailability,[21],30%
same,Cmax,[22],2400 nM
same,half-life,[23],1.9 h
same,fraction unbound,[4],0.107
same,concentration at 4 h,[24],3700 nM
same,IC50,[25],7000 nM
